According to ChEMBL document CHEMBL1123215, “Arginine-vasopressin analogues with high antidiuretic/vasopressor selectivity. Synthesis, biological activity, and receptor binding affinity of arginine-vasopressin analogues with substitutions in positions 1, 2, 4, 7, and 8” (J Med Chem, 1986):
Positions of bridges follow the written chain, without caps; N, C: chain ends. Non-standard residues stand in square brackets, D forms with d. Residues, ends and D or L forms follow the SMILES beside them. NMeA = CN[C@@H](C)C(=O)O; Mpa = O=C(O)CCS; Sar = CNCC(=O)O

Assays:
Vasopressin V2 receptor = Vasopressin V2 receptor (Bos taurus, UniProt P48044); experiment: Binding affinity against plasma membrane from bovine kidney inner medulla; assay type: tissue-based
Outline: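 Competition binding with [3H]AVP to plasma membranes, 30 min incubation; for rat liver membranes the standard medium included bacitracin (1 mg/mL). Apparent KD and slope factor b from weighted nonlinear least-squares fit of displacement curves to logistic curves; [3H]AVP parameters from direct binding. Mean ±SE of two experiments.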

Vasopressin V1 receptor = Vasopressin V1 receptor (Rattus norvegicus, UniProt P48974+P30560); experiment: Binding affinity against plasma membrane from rat liver
Outline: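 Rat liver plasma membranes, competition against [3H]AVP, 30 min incubation, bacitracin (1 mg/mL) in standard medium. Apparent KD and slope factor b from weighted nonlinear least-squares logistic fit of displacement curves; mean ±SE of two experiments.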

Rattus norvegicus [1] = experiment: Compound was tested for the antidiuretic activity against hydrated anaesthetized rats, after intravenous injection.; assay type: functional, Urine
Outline: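 Hydrated, anaesthetized rats given intravenous injection; effect measured as change in urine conductivity, with arginine-vasopressin as standard.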

Rattus norvegicus [2] = experiment: Compound was tested for the vasopressor activity against phenoxybenzamine treated rats, after intravenous injection.; assay type: functional
Outline: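 Pressor response measured in rats pretreated with phenoxybenzamine.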

[3] = Ratio of antidiuretic potency vs vasopressor potency; assay type: functional, Urine
Outline: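 Antidiuretic potency from urine conductivity change in hydrated anaesthetized rats after i.v. injection, vasopressor potency in phenoxybenzamine-treated rats, arginine-vasopressin as standard; ratio of the two potencies.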

Chain of Vasopressin V2 receptor (P48044 whole entry): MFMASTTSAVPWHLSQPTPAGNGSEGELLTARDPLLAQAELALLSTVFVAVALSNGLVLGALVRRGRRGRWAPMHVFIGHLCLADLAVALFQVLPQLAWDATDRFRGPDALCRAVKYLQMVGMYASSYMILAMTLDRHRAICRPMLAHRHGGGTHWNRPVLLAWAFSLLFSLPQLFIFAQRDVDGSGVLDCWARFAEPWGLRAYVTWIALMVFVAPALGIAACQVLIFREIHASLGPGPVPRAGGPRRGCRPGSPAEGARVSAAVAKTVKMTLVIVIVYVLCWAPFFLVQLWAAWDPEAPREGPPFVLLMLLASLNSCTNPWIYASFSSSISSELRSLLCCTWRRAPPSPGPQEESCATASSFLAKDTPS

Row | Structure (SMILES) | Kd (Vasopressin V2 receptor) [nM] | Kd (Vasopressin V1 receptor) [nM] | Potency (Rattus norvegicus [1]) [IU mg-1] | Potency (Rattus norvegicus [2]) [IU mg-1] | Ratio [3]
1 | CC(C)[C@@H]1NC(=O)[C@H](Cc2ccccc2)NC(=O)[C@H](Cc2ccc(O)cc2)NC(=O)[C@@H](N)CSSC[C@@H](C(=O)N(C)[C@@H](C)C(=O)N[C@@H](CCCNC(=N)N)C(=O)NCC(N)=O)NC(=O)[C@H](CC(N)=O)NC1=O (H-CYFVNC[NMeA]RG-NH2; disulfide 1-6) | 33 | 310 |  |  | 
2 | C[C@@H](C(=O)N[C@H](CCCN=C(N)N)C(=O)NCC(N)=O)N(C)C(=O)[C@@H]1CSSC[C@H](N)C(=O)N[C@@H](Cc2ccc(O)cc2)C(=O)N[C@@H](Cc2ccccc2)C(=O)N[C@@H](CCC(N)=O)C(=O)N[C@@H](CC(N)=O)C(=O)N1 [listing 1 of 2 here] | 21 | 280 |  |  | 
3 | CC(C)[C@@H]1NC(=O)[C@H](Cc2ccccc2)NC(=O)[C@H](Cc2ccc(O)cc2)NC(=O)[C@@H](N)CSSC[C@@H](C(=O)N(C)CC(=O)N[C@@H](CCCNC(=N)N)C(=O)NCC(N)=O)NC(=O)[C@H](CC(N)=O)NC1=O (H-CYFVNC[Sar]RG-NH2; disulfide 1-6) | 9.4 | 110 |  |  | 
4 | C[C@@H](C(=O)N[C@@H](CCCN=C(N)N)C(=O)NCC(N)=O)N(C)C(=O)[C@@H]1CSSC[C@H](N)C(=O)N[C@@H](Cc2ccc(O)cc2)C(=O)N[C@@H](Cc2ccccc2)C(=O)N[C@@H](CCC(N)=O)C(=O)N[C@@H](CC(N)=O)C(=O)N1 |  |  | 343 | 10.6 | 32
5 | CN(CC(=O)N[C@@H](CCCNC(=N)N)C(=O)NCC(N)=O)C(=O)[C@@H]1CSSC[C@H](N)C(=O)N[C@@H](Cc2ccccc2)C(=O)N[C@@H](Cc2ccccc2)C(=O)N[C@@H](CCC(N)=O)C(=O)N[C@@H](CC(N)=O)C(=O)N1 (H-CFFQNC[Sar]RG-NH2; disulfide 1-6) | 44 | 170 |  |  | 
6 | CN(CC(=O)N[C@@H](CCCN=C(N)N)C(=O)NCC(N)=O)C(=O)[C@@H]1CSSC[C@H](N)C(=O)N[C@@H](Cc2ccccc2)C(=O)N[C@@H](Cc2ccccc2)C(=O)N[C@@H](CCC(N)=O)C(=O)N[C@@H](CC(N)=O)C(=O)N1 (H-CFFQNC[Sar]RG-NH2; disulfide 1-6) |  |  | 39.6 | 0.17 | 230
7 | CN(CC(=O)N[C@@H](CCCN=C(N)N)C(=O)NCC(N)=O)C(=O)[C@@H]1CSSC[C@H](N)C(=O)N[C@@H](Cc2ccc(O)cc2)C(=O)N[C@@H](Cc2ccccc2)C(=O)N[C@@H](CCC(N)=O)C(=O)N[C@@H](CC(N)=O)C(=O)N1 |  |  | 188 | 3.6 | 52
8 | CC(C)[C@@H]1NC(=O)[C@H](Cc2ccccc2)NC(=O)[C@H](Cc2ccc(O)cc2)NC(=O)[C@@H](N)CSSC[C@@H](C(=O)N(C)CC(=O)N[C@@H](CCCN=C(N)N)C(=O)NCC(N)=O)NC(=O)[C@H](CC(N)=O)NC1=O (H-CYFVNC[Sar]RG-NH2; disulfide 1-6) |  |  | 270 | 34.7 | 8
9 | CC(C)[C@@H]1NC(=O)[C@H](Cc2ccccc2)NC(=O)[C@H](Cc2ccc(O)cc2)NC(=O)CCSSC[C@@H](C(=O)N(C)CC(=O)N[C@@H](CCCN=C(N)N)C(=O)NCC(N)=O)NC(=O)[C@H](CC(N)=O)NC1=O ([Mpa]YFVNC[Sar]RG-NH2; disulfide 1-6) [listing 1 of 2 here] |  |  | 552 | 0.4 | 1380
10 | N=C(N)NCCC[C@H](NC(=O)[C@@H]1CCCN1C(=O)[C@@H]1CSSC[C@H](N)C(=O)N[C@@H](Cc2ccc(O)cc2)C(=O)N[C@@H](Cc2ccccc2)C(=O)N[C@@H](CCC(N)=O)C(=O)N[C@@H](CC(N)=O)C(=O)N1)C(=O)NCC(N)=O [VASOPRESSIN] |  |  | 323 |  | 
11 | C[C@@H](C(=O)N[C@@H](CCCN=C(N)N)C(=O)NCC(N)=O)N(C)C(=O)[C@@H]1CSSC[C@H](N)C(=O)N[C@@H](Cc2ccccc2)C(=O)N[C@@H](Cc2ccccc2)C(=O)N[C@@H](CCC(N)=O)C(=O)N[C@@H](CC(N)=O)C(=O)N1 (H-CFFQNC[NMeA]RG-NH2; disulfide 1-6) [listing 1 of 2 here] |  |  | 14.5 | 0.57 | 25
12 | CN(CC(=O)N[C@H](CCCN=C(N)N)C(=O)NCC(N)=O)C(=O)[C@@H]1CSSCCC(=O)N[C@@H](Cc2ccc(O)cc2)C(=O)N[C@@H](Cc2ccccc2)C(=O)N[C@@H](CCC(N)=O)C(=O)N[C@@H](CC(N)=O)C(=O)N1 [listing 1 of 2 here] |  |  | 214.5 | 0.01 | 2145
13 | C[C@@H](C(=O)N[C@H](CCCN=C(N)N)C(=O)NCC(N)=O)N(C)C(=O)[C@@H]1CSSCCC(=O)N[C@@H](Cc2ccc(O)cc2)C(=O)N[C@@H](Cc2ccccc2)C(=O)N[C@@H](CCC(N)=O)C(=O)N[C@@H](CC(N)=O)C(=O)N1 [listing 1 of 2 here] | 51 | 290 |  |  | 
14 | CC(C)[C@@H]1NC(=O)[C@H](Cc2ccccc2)NC(=O)[C@H](Cc2ccc(O)cc2)NC(=O)CCSSC[C@@H](C(=O)N(C)CC(=O)N[C@@H](CCCN=C(N)N)C(=O)NCC(N)=O)NC(=O)[C@H](CC(N)=O)NC1=O ([Mpa]YFVNC[Sar]RG-NH2; disulfide 1-6) [listing 2 of 2 here] | 1.4 | 27 |  |  | 
15 | CN(CC(=O)N[C@H](CCCN=C(N)N)C(=O)NCC(N)=O)C(=O)[C@@H]1CSSC[C@H](N)C(=O)N[C@@H](Cc2ccc(O)cc2)C(=O)N[C@@H](Cc2ccccc2)C(=O)N[C@@H](CCC(N)=O)C(=O)N[C@@H](CC(N)=O)C(=O)N1 [listing 1 of 2 here] | 10 | 420 |  |  | 
16 | C[C@@H](C(=O)N[C@H](CCCN=C(N)N)C(=O)NCC(N)=O)N(C)C(=O)[C@@H]1CSSCCC(=O)N[C@@H](Cc2ccc(O)cc2)C(=O)N[C@@H](Cc2ccccc2)C(=O)N[C@@H](CCC(N)=O)C(=O)N[C@@H](CC(N)=O)C(=O)N1 [listing 2 of 2 here] |  |  | 368.5 | 0.07 | 5260
17 | C[C@@H](C(=O)N[C@@H](CCCN=C(N)N)C(=O)NCC(N)=O)N(C)C(=O)[C@@H]1CSSC[C@H](N)C(=O)N[C@@H](Cc2ccccc2)C(=O)N[C@@H](Cc2ccccc2)C(=O)N[C@@H](CCC(N)=O)C(=O)N[C@@H](CC(N)=O)C(=O)N1 (H-CFFQNC[NMeA]RG-NH2; disulfide 1-6) [listing 2 of 2 here] | 110 | 110 |  |  | 
18 | C[C@@H](C(=O)N[C@H](CCCN=C(N)N)C(=O)NCC(N)=O)N(C)C(=O)[C@@H]1CSSC[C@H](N)C(=O)N[C@@H](Cc2ccc(O)cc2)C(=O)N[C@@H](Cc2ccccc2)C(=O)N[C@@H](CCC(N)=O)C(=O)N[C@@H](CC(N)=O)C(=O)N1 [listing 2 of 2 here] |  |  | 69 | 0.11 | 630
19 | CC(C)[C@H]1NC(=O)[C@H](Cc2ccccc2)NC(=O)[C@@H](Cc2ccc(O)cc2)NC(=O)CCSSC[C@@H](C(=O)N(C)[C@@H](C)C(=O)N[C@@H](CCCN=C(N)N)C(=O)NCC(N)=O)NC(=O)[C@H](CC(N)=O)NC1=O | 9.4 | 53 | 103 | 0.69 | 150
20 | CN(CC(=O)N[C@H](CCCN=C(N)N)C(=O)NCC(N)=O)C(=O)[C@@H]1CSSCCC(=O)N[C@@H](Cc2ccc(O)cc2)C(=O)N[C@@H](Cc2ccccc2)C(=O)N[C@@H](CCC(N)=O)C(=O)N[C@@H](CC(N)=O)C(=O)N1 [listing 2 of 2 here] | 8.7 | 160 |  |  | 
21 | CN(CC(=O)N[C@H](CCCN=C(N)N)C(=O)NCC(N)=O)C(=O)[C@@H]1CSSC[C@H](N)C(=O)N[C@@H](Cc2ccc(O)cc2)C(=O)N[C@@H](Cc2ccccc2)C(=O)N[C@@H](CCC(N)=O)C(=O)N[C@@H](CC(N)=O)C(=O)N1 [listing 2 of 2 here] |  |  | 56 | 0.04 | 1400
